SMILES strings stand for the structures.

The conditions of data set [1]: λirr = 400 nm; cited from earlier work.
A further data set addresses T1, papain (Carica papaya, UniProt P00784).
T1 sequence (P00784 134-345): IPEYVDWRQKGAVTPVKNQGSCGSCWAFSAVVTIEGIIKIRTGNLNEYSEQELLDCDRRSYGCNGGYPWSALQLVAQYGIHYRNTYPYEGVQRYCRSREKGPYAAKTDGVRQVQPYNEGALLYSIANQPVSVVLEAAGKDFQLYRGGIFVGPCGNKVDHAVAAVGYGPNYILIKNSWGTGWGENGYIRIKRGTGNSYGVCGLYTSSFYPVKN
The data set is described as follows: Papain inhibition, chromogenic substrate BAPNA. The data set is classed as biochemical. The note with it: inhibitor 1 alone; papain 650 nM, phosphate buffer pH 6.5, 11% DMSO.

The next data set has as its target human cathepsin B (Homo sapiens, UniProt P07858). The data set is described as follows: Cathepsin B inhibition, fluorogenic substrate Z-Arg-Arg-AMC. The conditions noted are these: 1 alone; acetate buffer pH 6.0, cat B 8 nM, 1% DMSO. It counts as biochemical. In a few lines:
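Human cathepsin B at 8 nM in 0.4 M acetate buffer (pH 6.0, 4 mM EDTA, 8 mM DTT, final 1% DMSO), with Z-Arg-Arg-AMC at 100 μM. Reactions were run in the dark or after 10 min irradiation of the test compound (250 W tungsten halogen lamp, >395 nm, H2O filter). IC50 came from a sigmoidal fit of activity versus log[inhibitor], with 100% set by the no-inhibitor control.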

The target of another data set is T2, human cathepsin K (Homo sapiens, UniProt P43235).
T2 sequence (P43235 115-329): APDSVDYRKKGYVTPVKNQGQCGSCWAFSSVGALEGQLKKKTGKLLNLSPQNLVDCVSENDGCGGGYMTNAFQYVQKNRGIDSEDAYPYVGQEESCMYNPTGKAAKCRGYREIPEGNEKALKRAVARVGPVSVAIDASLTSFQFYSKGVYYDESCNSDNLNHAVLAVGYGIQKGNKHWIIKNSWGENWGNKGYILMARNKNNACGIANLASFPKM
The data set is described as follows: Cathepsin K inhibition, fluorogenic substrate Z-Gly-Pro-Arg-AMC. It counts as biochemical. The note with it: 1 alone; acetate buffer pH 5.5, cat K 20 nM, 1% DMSO. The method, boiled down: (§1)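 Human cathepsin K or L at 20 nM in 0.4 M acetate buffer (pH 5.5, 4 mM EDTA, 8 mM DTT, final 1% DMSO). Substrates at 100 μM were Z-Gly-Pro-Arg-AMC for K and Z-Phe-Arg-AMC for L. Reactions were run in the dark or after 10 min irradiation (250 W tungsten halogen lamp, >395 nm, H2O filter). IC50 came from a sigmoidal fit versus log[inhibitor], with 100% set by the no-inhibitor control.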

For a further data set, the target named is human cathepsin L (Homo sapiens, UniProt P07711). The data set is described as follows: Cathepsin L inhibition, fluorogenic substrate Z-Phe-Arg-AMC. The note with it: 1 alone; acetate buffer pH 5.5, cat L 20 nM, 1% DMSO. It counts as biochemical. In a few lines:
as §1

Data set [2] concerns the target human cathepsin B in DU145 lysates (Homo sapiens, UniProt P07858). Kind of data set: Cathepsin B activity in DU145 cell lysates, Z-Arg-Arg-AMC. The conditions noted are these: 1 alone; DU145 lysate. It counts as biochemical. The method, boiled down:
(§2)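 Cathepsin B activity was measured in DU145 or hBMSC cell lysates with fluorogenic Z-Arg-Arg-AMC at 100 μM, run in the dark or after the test compound was irradiated for 10 min with a 250 W tungsten halogen lamp (>395 nm, H2O filter). Activity was plotted against log[inhibitor] and fit to a sigmoidal curve to give IC50, with 100% set by the no-inhibitor control.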

Data set [3] deals with human cathepsin B in hBMSC lysates (Homo sapiens, UniProt P07858). The data set is described as follows: Cathepsin B activity in hBMSC lysates, Z-Arg-Arg-AMC. The data set is classed as biochemical. The note with it: 1 alone; hBMSC lysate. In a few lines:
as §2

Chain of human cathepsin L (P07711 114-333): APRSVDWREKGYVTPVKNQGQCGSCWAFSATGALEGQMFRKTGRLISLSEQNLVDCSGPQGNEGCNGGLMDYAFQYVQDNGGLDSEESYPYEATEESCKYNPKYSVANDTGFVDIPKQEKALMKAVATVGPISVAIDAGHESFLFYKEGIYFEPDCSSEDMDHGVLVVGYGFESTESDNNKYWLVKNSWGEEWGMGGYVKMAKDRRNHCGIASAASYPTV

On to `CC#N.CC#N.[Cl-].[Cl-].[Ru+2].c1ccc(-c2ccccn2)nc1.c1ccc(-c2ccccn2)nc1` [cis-[Ru(bpy)2(MeCN)2]Cl2], for which the “overall photoaquation quantum yield ΦR→P” value in data set [1] is recorded as 0.21.

For `CC(=O)N[C@@H](Cc1ccccc1)C(=O)NCC#N` [compound 1, Ac-Phe-NHCH2CN, reference compound], the IC50 at papain worked out at 0.638 µM; against human cathepsin B, 133 µM; on human cathepsin K, 12 µM; against human cathepsin L, 72 µM; in data set [2], 182 µM; in data set [3], 183 µM.

(Values after PMC4027032 (Journal of the American Chemical Society, 2011).)
